Measurements: ChEMBL document CHEMBL1152866, “Modulation of gene expression via disruption of NF-kappaB signaling by a bacterial small molecule” (Science, 2008)
Activity calls are given as the source filed them.

How the values were obtained:
[1] = system: MEF; test: Effect on TNF-induced c-jun mRNA expression in MEF by Northern blot analysis; type: functional, cell-based; conditions: Mus musculus
[2] = species on record: Mus musculus; test: Effect on IKK activity in LPS-induced mouse BMDM assessed as induction of phosphorylation of CREB treated 2 hrs after LPS challenge measured up to 120 mins by immunoblot analysis
[3] = target: T1, Inhibitor of nuclear factor kappa-B kinase subunit alpha (Mus musculus) (UniProt Q60680); test: Inhibition of LPS-induced IkappaBalpha phosphorylation in mouse BMDM measured up to 120 mins by Western blot analysis
T1 sequence (whole entry): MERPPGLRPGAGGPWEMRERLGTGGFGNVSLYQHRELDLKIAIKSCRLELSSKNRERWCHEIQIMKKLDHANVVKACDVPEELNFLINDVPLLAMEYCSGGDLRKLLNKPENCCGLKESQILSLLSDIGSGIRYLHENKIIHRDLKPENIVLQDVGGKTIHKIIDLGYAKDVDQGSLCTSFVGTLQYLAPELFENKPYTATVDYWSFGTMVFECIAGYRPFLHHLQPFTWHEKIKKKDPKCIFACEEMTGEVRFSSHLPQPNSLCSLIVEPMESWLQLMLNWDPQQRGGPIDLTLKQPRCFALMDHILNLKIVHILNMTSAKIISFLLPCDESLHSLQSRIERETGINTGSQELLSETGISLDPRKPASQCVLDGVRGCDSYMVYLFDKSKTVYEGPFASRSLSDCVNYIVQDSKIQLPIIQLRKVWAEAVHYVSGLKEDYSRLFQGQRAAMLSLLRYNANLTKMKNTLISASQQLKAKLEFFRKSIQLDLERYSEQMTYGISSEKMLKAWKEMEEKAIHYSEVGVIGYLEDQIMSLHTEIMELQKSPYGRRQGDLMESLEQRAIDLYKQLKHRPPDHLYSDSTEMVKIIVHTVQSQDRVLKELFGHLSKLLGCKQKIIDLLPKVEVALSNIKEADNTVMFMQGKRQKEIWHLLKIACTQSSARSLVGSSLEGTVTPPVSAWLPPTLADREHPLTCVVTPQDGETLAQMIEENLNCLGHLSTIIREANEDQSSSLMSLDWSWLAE

[4] = system: BMDM; test: Inhibition of LPS-induced TNF mRNA expression in mouse BMDM up to 3 hrs by Northern blot analysis; type: functional, cell-based
[5] = system: Macrophage; test: Inhibition of LPS-induced IP-10 mRNA expression in mouse alveolar macrophages after 90 mins by Northern blot analysis; type: functional, cell-based
[6] = target: T2, Inhibitor of nuclear factor kappa-B kinase subunit alpha (Homo sapiens) (UniProt O15111); test: Inhibition of TNF-induced IkappaBalpha phosphorylation in human bronchial epithelial cells up to 120 mins by Western blot analysis; type: cell-based; conditions: Epithelial cell
T2 sequence (whole entry): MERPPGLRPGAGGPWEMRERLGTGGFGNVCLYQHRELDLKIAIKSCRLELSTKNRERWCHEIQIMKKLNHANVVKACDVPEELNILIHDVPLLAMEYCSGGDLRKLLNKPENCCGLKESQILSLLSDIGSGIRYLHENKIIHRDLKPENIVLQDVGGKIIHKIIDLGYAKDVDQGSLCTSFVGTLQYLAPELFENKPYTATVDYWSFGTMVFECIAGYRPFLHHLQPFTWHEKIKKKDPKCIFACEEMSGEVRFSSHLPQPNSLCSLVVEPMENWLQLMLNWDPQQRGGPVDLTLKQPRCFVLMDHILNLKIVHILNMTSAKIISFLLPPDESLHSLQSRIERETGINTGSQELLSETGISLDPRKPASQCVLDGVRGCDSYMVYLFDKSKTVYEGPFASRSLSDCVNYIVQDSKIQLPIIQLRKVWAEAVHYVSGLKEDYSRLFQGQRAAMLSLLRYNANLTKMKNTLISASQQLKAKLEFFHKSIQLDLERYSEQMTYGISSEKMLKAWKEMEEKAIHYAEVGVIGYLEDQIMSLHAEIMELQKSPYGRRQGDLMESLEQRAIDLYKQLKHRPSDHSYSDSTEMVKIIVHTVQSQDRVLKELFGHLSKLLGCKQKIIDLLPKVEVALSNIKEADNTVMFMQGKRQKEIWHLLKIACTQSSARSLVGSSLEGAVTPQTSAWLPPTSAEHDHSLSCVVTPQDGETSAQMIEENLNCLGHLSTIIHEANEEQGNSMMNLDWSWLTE

[7] = system: MEF; test: Inhibition of TNF-induced RelA expression in mouse MEF up to 120 mins by Western blot analysis; type: functional, cell-based
[8] = system: BMDM; test: Inhibition of heat-killed Staphylococcus aureus-induced IkappaBalpha mRNA expression in mouse BMDM by Northern blot analysis; type: functional
[9] = target: T1, Inhibitor of nuclear factor kappa-B kinase subunit alpha (Mus musculus); test: Inhibition of LPS-induced IkappaBalpha phosphorylation in C57BL/6 mouse alveolar macrophages measured up to 120 mins by Western blot analysis
[10] = system: Macrophage; test: Inhibition of LPS-induced IRF-1 mRNA expression in mouse alveolar macrophages after 90 mins by Northern blot analysis; type: functional, cell-based
[11] = system: Macrophage; test: Inhibition of LPS-induced IkappaBalpha expression in C57BL/6 mouse alveolar macrophages measured up to 120 mins by Western blot analysis; type: functional, cell-based
[12] = target: T2, Inhibitor of nuclear factor kappa-B kinase subunit alpha (Homo sapiens); test: Inhibition of IkappaBalpha in human bronchial epithelial cells assessed after 2 hrs by Western blot analysis; type: cell-based; conditions: Epithelial cell
In short: (§1)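 WI38 lung fibroblasts and bronchial epithelial cells were stimulated for 2 hours. The same Western blot was probed for PARP cleavage, total IκBα and phosphorylated IκBα.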

[13] = system: Macrophage; test: Inhibition of LPS-induced TNF mRNA expression in mouse alveolar macrophages after 90 mins by Northern blot analysis; type: functional, cell-based
[14] = system: Blood; test: Inhibition of LPS-induced TNF production in human whole blood after 3 hrs; type: functional, tissue-based
[15] = system: PBMC; test: Inhibition of LPS-induced TNF mRNA expression in human PBMC up to 50 uM by Northern blot analysis; type: functional, cell-based
[16] = system: Macrophage; test: Inhibition of LPS-induced IkappaBalpha mRNA expression in mouse alveolar macrophages after 90 mins by Northern blot analysis; type: functional, cell-based
[17] = target: MAP kinase p38 (Homo sapiens) (UniProt O15264+Q15759+Q16539+P53778); test: Inhibition of TNF-induced p38 phosphorylation in human bronchial epithelial cells up to 120 mins by Western blot analysis; type: cell-based; conditions: Epithelial cell
[18] = system: Macrophage; test: Inhibition of LPS-induced TNF mRNA expression in mouse C57BL/6 mouse alveolar macrophages up to 50 uM by Northern blot analysis; type: functional, cell-based
[19] = target: MAP kinase p38 (Mus musculus) (UniProt P47811+O08911+Q9WUI1+Q9Z1B7); test: Inhibition of LPS-induced p38 phosphorylation in C57BL/6 mouse alveolar macrophages measured up to 120 mins by Western blot analysis
[20] = system: Macrophage; test: Inhibition of LPS-induced c-jun mRNA expression in mouse alveolar macrophages after 90 mins by Northern blot analysis; type: functional, cell-based
[21] = target: Transcription factor p65 (Mus musculus) (UniProt Q04207); test: Inhibition of TNF-induced RelA phosphorylation in mouse MEF up to 120 mins by Western blot analysis
[22] = system: Epithelial cell; test: Induction of apoptosis in TNF-stimulated human bronchial epithelial cells assessed as PARP cleavage after 2 hrs by Western blot analysis; type: functional, cell-based; in short: as §1

Measured: Activity

Chain of Transcription factor p65 (Mus musculus) (Q04207 whole entry): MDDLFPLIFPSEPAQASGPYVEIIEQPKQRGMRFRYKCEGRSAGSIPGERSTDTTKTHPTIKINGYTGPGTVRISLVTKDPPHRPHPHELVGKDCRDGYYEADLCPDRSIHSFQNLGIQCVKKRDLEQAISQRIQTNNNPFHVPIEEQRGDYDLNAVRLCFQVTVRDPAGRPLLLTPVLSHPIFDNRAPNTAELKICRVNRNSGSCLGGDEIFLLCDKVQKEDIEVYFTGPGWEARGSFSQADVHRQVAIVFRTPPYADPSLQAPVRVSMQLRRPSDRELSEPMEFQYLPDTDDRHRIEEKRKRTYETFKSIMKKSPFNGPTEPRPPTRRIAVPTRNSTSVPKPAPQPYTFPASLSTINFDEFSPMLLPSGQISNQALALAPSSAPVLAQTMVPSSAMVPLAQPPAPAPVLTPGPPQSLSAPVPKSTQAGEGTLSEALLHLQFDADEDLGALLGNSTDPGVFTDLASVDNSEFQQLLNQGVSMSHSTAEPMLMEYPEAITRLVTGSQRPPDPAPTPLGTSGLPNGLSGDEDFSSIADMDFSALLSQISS

CCCCCCCCCC(=O)CC(=O)N[C@H]1CCOC1=O
active: [1] | [2] | [3] | [4] Dose-dependent effect | [5] Dose-dependent effect | [6] | [7] | [8] | [9] | [10] Dose-dependent effect | [11] | [12] | [13] Dose-dependent effect | [14] | [15] | [16] Dose-dependent effect | [17] | [18] | [19] | [20] Dose-dependent effect | [21] | [22]
